Data taken from ChEMBL document CHEMBL1137321, “Identification of small molecule agonists of the orphan nuclear receptors liver receptor homolog-1 and steroidogenic factor-1” (J Med Chem, 2006).
Calls of active or inactive are those of the source. The rule behind the calls is not given here.

How the values were obtained:
Steroidogenic factor 1 [1] = target: T1, Steroidogenic factor 1 (Homo sapiens, UniProt Q13285); assay: Binding affinity to human SF1 by FRET-based peptide recruitment assay
Summary of the method: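 FRET assay measuring recruitment of a DAX-1 peptide (aa 1-23) to human SF-1. The apo-receptor starts with 1 equiv of bound phospholipid. Relative efficacy is normalized to the reference agonist at ±5%.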

[2] = target: T2, Nuclear receptor subfamily 5 group A member 2 (Homo sapiens, UniProt O00482); assay: Binding affinity to human LRH1 by FRET-based peptide recruitment assay
T2 sequence (O00482 whole entry): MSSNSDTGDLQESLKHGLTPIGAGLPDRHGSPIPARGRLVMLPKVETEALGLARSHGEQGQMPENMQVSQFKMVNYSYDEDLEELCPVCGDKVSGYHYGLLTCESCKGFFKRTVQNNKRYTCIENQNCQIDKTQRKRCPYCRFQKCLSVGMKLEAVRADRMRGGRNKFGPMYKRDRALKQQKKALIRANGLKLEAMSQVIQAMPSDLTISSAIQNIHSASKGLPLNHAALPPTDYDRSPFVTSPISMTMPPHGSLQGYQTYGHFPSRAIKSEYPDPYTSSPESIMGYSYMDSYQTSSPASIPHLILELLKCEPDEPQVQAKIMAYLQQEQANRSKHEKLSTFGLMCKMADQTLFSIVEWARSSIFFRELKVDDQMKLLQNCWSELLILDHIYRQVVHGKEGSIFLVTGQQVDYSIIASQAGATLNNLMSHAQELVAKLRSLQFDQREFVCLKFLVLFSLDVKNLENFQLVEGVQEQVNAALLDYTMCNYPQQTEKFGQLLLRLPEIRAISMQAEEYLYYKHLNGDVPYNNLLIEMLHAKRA
Summary of the method: (§1)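 The apo-receptor starts with 1 equiv of bound phospholipid. EC50 determined, n = 3. Relative efficacy is normalized to the reference agonist at ±5%.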

Steroidogenic factor 1 [3] = target: T1, Steroidogenic factor 1; assay: Binding affinity to human SF1 relative to 3-Hexyl-1-phenylamino-2-phenyl-cis-bicyclo[3.3.0]oct-2-ene1 by FRET-based peptide recruitment assay
Summary of the method: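 FRET assay measuring recruitment of a DAX-1 peptide (aa 1-23) to human SF-1. The apo-receptor starts with 1 equiv of bound phospholipid. EC50 determined, n = 3. Relative efficacy is normalized to the reference agonist at ±5%.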

[4] = target: T2, Nuclear receptor subfamily 5 group A member 2; assay: Binding affinity to human LRH1 relative to 3-(E-Oct-4-en-4-yl)-1-phenylamino-2-phenyl-cis-bicyclo[3.3.0]oct-2-ene by FRET-based peptide recruitment assay; summary of the method: as §1
[5] = target: T2, Nuclear receptor subfamily 5 group A member 2; assay: Agonist activity at human LRH1 assessed as induction of SHP mRNA expression in HepG2 cells at 10 uM; format: functional, cell-based
Summary of the method: (§2)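 Human liver cells (HepG2 cells or primary hepatocytes) treated with 10 µM compound; SHP mRNA expression quantified by quantitative PCR.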

[6] = target: T2, Nuclear receptor subfamily 5 group A member 2; assay: Agonist activity at human LRH1 expressed in CV1 cells assessed as SHP reporter gene transactivation by luciferase assay; format: functional, cell-based, CV-1
[7] = target: T2, Nuclear receptor subfamily 5 group A member 2; assay: Agonist activity at human LRH1 assessed as induction of SHP mRNA expression in human primary hepatocytes at 10 uM; format: functional, cell-based; conditions: Hepatocyte; summary of the method: as §2

T1 sequence (Q13285 whole entry, the tested form may be a part): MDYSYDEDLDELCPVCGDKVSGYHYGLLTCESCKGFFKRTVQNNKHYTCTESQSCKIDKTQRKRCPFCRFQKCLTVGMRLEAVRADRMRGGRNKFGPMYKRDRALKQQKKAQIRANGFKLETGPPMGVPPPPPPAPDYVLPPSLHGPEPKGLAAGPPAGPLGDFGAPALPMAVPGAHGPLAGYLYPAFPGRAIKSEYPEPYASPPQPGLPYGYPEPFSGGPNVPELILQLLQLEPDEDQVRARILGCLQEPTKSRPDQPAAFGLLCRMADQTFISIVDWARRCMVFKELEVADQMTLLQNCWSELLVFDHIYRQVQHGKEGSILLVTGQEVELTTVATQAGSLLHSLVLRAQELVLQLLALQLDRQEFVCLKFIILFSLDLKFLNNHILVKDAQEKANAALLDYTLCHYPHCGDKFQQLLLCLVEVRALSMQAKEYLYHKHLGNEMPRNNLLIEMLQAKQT

EC50 (Steroidogenic factor 1 [1]) [nM]	EC50 [2] [nM]	Efficacy (Steroidogenic factor 1 [3]) [%]	Efficacy [4] [%]	Activity [5]	EC50 [6] [nM]	Activity [7]	SMILES
> 10000	> 10000	–	–	–	–	–	CCCCCCCCCCCCC1=C(c2ccccc2)[C@]2(Nc3ccccc3)CCC[C@@H]2C1 (relative stereo)
> 10000	> 10000	–	–	–	–	–	CCCCCCC1=C(c2ccccc2)[C@]2(Nc3ccc(I)cc3)CCC[C@@H]2C1 (relative stereo)
14	> 10000	30	–	–	–	–	CCCCC/C=C(\CCCCC)C1=C(c2ccccc2)[C@]2(Nc3ccccc3)CCC[C@@H]2C1 (relative stereo)
120	150	55	35	–	–	–	c1ccc(N[C@@]23CCC[C@@H]2CC(c2ccccc2)=C3c2ccccc2)cc1 (relative stereo)
> 10000	> 10000	–	–	–	–	–	CCCCCCC1=C(c2ccccc2)[C@]2(Nc3ccc(OC(F)(F)F)cc3)CCC[C@@H]2C1 (relative stereo)
–	430	50	–	Active	1000	Active	CCC/C=C(\CCC)C1=C(c2ccccc2)[C@]2(Nc3ccccc3)CCC[C@@H]2C1 (relative stereo)
> 10000	2100	–	20	–	–	–	CC1=C(c2ccccc2)[C@]2(Nc3ccccc3)CCC[C@@H]2C1 (relative stereo)
140	100	45	115	–	–	–	CCC/C=C(\CCC)C1=C(c2cccc(OC)c2)[C@]2(Nc3ccccc3)CCC[C@@H]2C1 (relative stereo)
700	1000	25	15	–	–	–	CCCCCCC1=C(c2ccccc2)[C@]2(Nc3ccc(Cl)cc3)CCC[C@@H]2C1 (relative stereo)
130	320	95	25	–	–	–	CCCCCCCCC(C)C1=C(c2ccccc2)[C@]2(Nc3ccccc3)CCC[C@@H]2C1 (relative stereo)
10	12	90	50	–	–	–	CCC/C=C(\CCC)C1=C(C2CCCCC2)[C@]2(Nc3ccccc3)CCC[C@@H]2C1 (relative stereo)
–	34	–	45	–	–	–	CCCCCCC1=C(c2ccccc2)[C@]2(Nc3ccccc3)CCC[C@@H]2C1 (relative stereo)
170	160	35	70	–	–	–	CCC/C=C(\CCC)C1=C(c2ccc(Br)cc2)[C@]2(Nc3ccccc3)CCC[C@@H]2C1 (relative stereo)
30	22	95	50	–	–	–	CCC/C=C(\CCC)C1=C(CCCC)[C@]2(Nc3ccccc3)CCC[C@@H]2C1 (relative stereo)
> 10000	1200	–	45	–	–	–	CCCCCCC1=C(c2ccccc2)[C@]2(Nc3cccc4ccccc34)CCC[C@@H]2C1 (relative stereo)
130	70	90	45	–	–	–	CCCCC(C)C1=C(c2ccccc2)[C@]2(Nc3ccccc3)CCC[C@@H]2C1 (relative stereo)
> 10000	90	–	15	–	–	–	CCC/C=C(\CCC)C1=C(C)[C@]2(Nc3ccccc3)CCC[C@@H]2C1
> 10000	> 10000	–	–	–	–	–	CCCCCCC1=C(c2ccccc2)[C@]2(Nc3ccc(C(C)(C)C)cc3)CCC[C@@H]2C1 (relative stereo)
11	30	20	30	–	–	–	CCCCCCC1=C(c2ccccc2)[C@]2(Nc3cccc(C)c3C)CCC[C@@H]2C1 (relative stereo)
180	230	65	25	–	–	–	c1ccc(N[C@@]23CCC[C@@H]2CC(C2CCCCC2)=C3c2ccccc2)cc1 (relative stereo)
560	330	70	45	–	–	–	CCCCCCC1=C(c2ccccc2)[C@]2(Nc3cccc(F)c3)CCC[C@@H]2C1 (relative stereo)
130	60	30	55	–	–	–	CCC/C=C(\CCC)C1=C(c2ccc3ccccc3c2)[C@]2(Nc3ccccc3)CCC[C@@H]2C1 (relative stereo)
800	1400	80	50	–	–	–	CC/C=C(\CC)C1=C(c2ccccc2)[C@]2(Nc3ccccc3)CCC[C@@H]2C1 (relative stereo)
